Experimental findings from PubChem BioAssay AID624082 (The Scripps Research Institute Molecular Screening Center, 2012) are described below.

Calls of active or inactive are those of the source.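 The calls were made as follows: active = MIC showing a fourfold drop that lands at or below 10 µM; inactive = fourfold-lowered MIC still above 10 µM.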 Bounds are passed on as bounds.

Test [1] relates to K. pneumoniae BAA-2146 NDM-1, imipenem synergy, growth MIC. Put plainly: bacterial growth inhibition in synergy with imipenem – BAA-2146, NDM-1 transformed, nonselective, MIC fold reduction, VIM-2 MBL inhibitor project, late-stage follow-up (AID 624082). In short, it runs like this: (§1)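 Assay system – log-phase bacterial culture in a checkerboard broth microdilution · Buffer or medium – Mueller-Hinton broth, cation-adjusted (CAMHB) · Reagent – imipenem, two-fold titration series · Dosing – test compound two-fold serial titration, crossed with imipenem titration · Times – aerobic incubation of inoculated wells, at least 18 h, 37 °C · Read-out – MIC per CLSI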

Experiment in test [2]: as above
Particulars: K. pneumoniae BAA-2146 NDM-1, imipenem synergy, growth MIC; measured here: max imipenem fold potentiation; stronger effect = higher value. The method in brief: as §1

`CC(=O)N1CCN(NC(=O)CN2C(=O)/C(=C/c3c(Cl)cccc3Cl)SC2=S)CC1`: the MIC in test [1] was > 50 µM (inactive). The same measure, in the same setting: the result for `O=C(CN1C(=O)/C(=C/c2c(Cl)cccc2Cl)SC1=S)NN1CCN(Cc2ccccc2)CC1` reads > 50 µM (inactive); that for `CN1CCN(C(=O)CN2C(=O)/C(=C/c3c(Cl)ccc(Cl)c3Cl)SC2=S)CC1`, > 50 µM (inactive); that for `CC(C)N1CCN(NC(=O)CN2C(=O)/C(=C/c3c(Cl)cccc3Cl)SC2=S)CC1`, > 50 µM (inactive). On to `O=C(CN1C(=O)/C(=C/c2c(Cl)ccc(Cl)c2Cl)SC1=S)NN1CCNCC1`, for which the MIC in test [1] is > 50 µM (inactive). Further, in test [2], the fold potentiation was 2. The corresponding values for `CN1CCN(NC(=O)CN2C(=O)/C(=C/c3c(F)cccc3Cl)SC2=S)CC1` are > 50 µM (inactive) and 2.

Take `O=C(O)CN1C(=O)/C(=C/c2c(Cl)cccc2Cl)SC1=S`: in test [1], the MIC is > 100 µM (inactive). In the case of `CC(C)(C)OC(=O)N1CCN(NC(=O)CN2C(=O)/C(=C/c3c(Cl)cccc3Cl)SC2=S)CC1`, the MIC in test [1] was > 100 µM (inactive).

For `CN1CCN(NC(=O)CN2C(=O)/C(=C/c3c(F)cccc3C(F)(F)F)SC2=S)CC1`, the MIC in test [1] is > 50 µM (inactive). Also, in test [2], the fold potentiation was found to be 2.

In the case of `CN1CCN(NC(=O)CN2C(=O)/C(=C/c3c(C(F)(F)F)ccc(Cl)c3Cl)SC2=S)CC1`, the MIC in test [1] is > 50 µM (inactive). Besides, the fold potentiation in test [2] stood at 2. The corresponding values for `CN1CCN(NC(=O)CN2C(=O)/C(=C/c3c(Cl)ccc(C(F)(F)F)c3Cl)SC2=S)CC1` are > 50 µM (inactive) and 2.

Regarding `O=C(CN1C(=O)/C(=C/c2c(Cl)cccc2Cl)SC1=S)NN1CCN(C(=O)c2ccccc2)CC1`, the MIC in test [1] was > 50 µM (inactive). Take `CN1CCN(NC(=O)CN2C(=O)/C(=C/c3c(Cl)cccc3Cl)SC2=S)CC1`: in test [1], the MIC is > 100 µM (inactive). In addition, the fold potentiation in test [2] was found to be 2. For `O=C(CN1C(=O)/C(=C/c2c(Cl)cccc2Cl)SC1=S)NCc1ccccn1`, the MIC in test [1] was > 100 µM (inactive). Same read-out and setting: the result for `CCN(CC)OC(=O)CN1C(=O)/C(=C/c2c(Cl)cccc2Cl)SC1=S` reads > 100 µM (inactive); that for `O=C(CN1C(=O)/C(=C/c2c(Cl)cccc2Cl)SC1=S)NN1CCNCC1`, > 50 µM (inactive); that for `CC(C)(C)OC(=O)N1CCN(NC(=O)CN2C(=O)/C(=C/c3c(Cl)ccc(Cl)c3Cl)SC2=S)CC1`, > 50 µM (inactive). Still for that read-out and setting: the result for `O=C(CN1C(=O)/C(=C/c2c(Cl)ccc(Cl)c2Cl)SC1=S)NN1CCCCC1` reads > 50 µM (inactive). On to `CN1CCN(NC(=O)CN2C(=O)/C(=C/c3c(Cl)ccc(Cl)c3Cl)SC2=S)CC1`, for which the MIC in test [1] was > 50 µM (inactive). The fold potentiation in test [2] was found to be 2. `O=C(O)CN1C(=O)/C(=C/c2c(F)cccc2C(F)(F)F)SC1=S`: the MIC in test [1] is > 50 µM (inactive). As for `O=C(CN1C(=O)/C(=C/c2c(Cl)ccc(Cl)c2Cl)SC1=S)NCc1ccccn1`, in test [1], the MIC was > 50 µM (inactive).
